{"source": "ChEMBL document CHEMBL1255479", "about": "“Preclinical characterization of the antiviral activity of SCH 900518 (narlaprevir), a novel mechanism-based inhibitor of hepatitis C virus NS3 protease” (Antimicrob Agents Chemother, 2010)", "key": {"[1]": {"system": "Hepatitis C virus", "experiment": "Resistance index, ratio of EC50 for boceprevir-resistant Hepatitis C virus genotype 1b expressing NS3 protease A156S mutant to EC50 for wild type Hepatitis C virus genotype 1b after 3 days by RT-PCR method", "type": "functional, Hepacivirus hominis", "procedure,_shortened": "(§1)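 Replicons carrying mutant or wild-type NS3 protease treated 3 days; replicon RNA by real-time PCR against GAPDH. EC50 = concentration raising CT by 1 over projected baseline; EC90 = increase of 3.2. Index = mutant/wild-type fold increase, means of two or more experiments unless stated (some single experiment).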"}, "[2]": {"system": "Hepatitis C virus", "experiment": "Resistance index, ratio of EC50 for boceprevir-resistant Hepatitis C virus genotype 1b expressing NS3 protease R155K mutant to EC50 for wild type Hepatitis C virus genotype 1b after 3 days by RT-PCR method", "type": "functional, Hepacivirus hominis", "procedure,_shortened": "as §1"}, "[3]": {"system": "Hepatitis C virus", "experiment": "Ratio of Ki for boceprevir-resistant Hepatitis C virus genotype 1b NS3 protease D168V mutant to Ki for Hepatitis C virus genotype 1b NS3 protease", "design": "species or system Hepatitis C virus subtype 1b", "procedure,_shortened": "(§2)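 Recombinant single-chain NS3-NS4A protease (wild type or mutant) in a continuous spectrophotometric assay with chromogenic substrate acetyl-DTEDVVP(norvaline)-O-4-phenylazophenol. Absorbance followed over 60 min at several inhibitor concentrations. Progress curves fit to a modified Morrison equation; K*i derived using substrate concentration and Km. Values are mutant/wild-type fold increase, means of two or more experiments unless noted.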"}, "[4]": {"system": "Hepatitis C virus", "experiment": "Resistance index, ratio of EC50 for boceprevir-resistant Hepatitis C virus genotype 1b expressing NS3 protease T54A mutant to EC50 for wild type Hepatitis C virus genotype 1b after 3 days by RT-PCR method", "type": "functional, Hepacivirus hominis", "procedure,_shortened": "as §1"}, "[5]": {"system": "Hepatitis C virus", "experiment": "Resistance index, ratio of EC50 for boceprevir-resistant Hepatitis C virus genotype 1b expressing NS3 protease V36M mutant to EC50 for wild type Hepatitis C virus genotype 1b after 3 days by RT-PCR method", "type": "functional, Hepacivirus hominis", "procedure,_shortened": "as §1"}, "[6]": {"system": "Hepatitis C virus", "experiment": "Ratio of Ki for boceprevir-resistant Hepatitis C virus genotype 1b NS3 protease V170A mutant to Ki for Hepatitis C virus genotype 1b NS3 protease", "design": "species or system Hepatitis C virus subtype 1b", "procedure,_shortened": "as §2"}, "[7]": {"system": "Hepatitis C virus", "experiment": "Ratio of Ki for boceprevir-resistant Hepatitis C virus genotype 1b NS3 protease V36M and R155K double-mutant to Ki for Hepatitis C virus genotype 1b NS3 protease", "design": "species or system Hepatitis C virus subtype 1b", "procedure,_shortened": "as §2"}, "[8]": {"system": "Hepatitis C virus", "experiment": "Ratio of Ki for boceprevir-resistant Hepatitis C virus genotype 1b NS3 protease T54S and R155K double-mutant to Ki for Hepatitis C virus genotype 1b NS3 protease", "design": "species or system Hepatitis C virus subtype 1b", "procedure,_shortened": "as §2"}, "[9]": {"system": "Hepatitis C virus", "experiment": "Resistance index, ratio of EC50 for boceprevir-resistant Hepatitis C virus genotype 1b expressing NS3 protease V36M and R155K mutant to EC50 for wild type Hepatitis C virus genotype 1b after 3 days by RT-PCR method", "type": "functional, Hepacivirus hominis", "procedure,_shortened": "as §1"}, "[10]": {"system": "Hepatitis C virus", "experiment": "Resistance index, ratio of EC50 for boceprevir-resistant Hepatitis C virus genotype 1b expressing NS3 protease V170A mutant to EC50 for wild type Hepatitis C virus genotype 1b after 3 days by RT-PCR method", "type": "functional, Hepacivirus hominis", "procedure,_shortened": "as §1"}, "[11]": {"system": "Hepatitis C virus", "experiment": "Resistance index, ratio of EC50 for boceprevir-resistant Hepatitis C virus genotype 1b expressing NS3 protease D168V mutant to EC50 for wild type Hepatitis C virus genotype 1b after 3 days by RT-PCR method", "type": "functional, Hepacivirus hominis", "procedure,_shortened": "as §1"}, "[12]": {"system": "Hepatitis C virus", "experiment": "Resistance index, ratio of EC50 for boceprevir-resistant Hepatitis C virus genotype 1b expressing NS3 protease A156T mutant to EC50 for wild type Hepatitis C virus genotype 1b after 3 days by RT-PCR method", "type": "functional, Hepacivirus hominis", "procedure,_shortened": "as §1"}, "[13]": {"system": "Hepatitis C virus", "experiment": "Ratio of Ki for boceprevir-resistant Hepatitis C virus genotype 1b NS3 protease A156T mutant to Ki for Hepatitis C virus genotype 1b NS3 protease", "design": "species or system Hepatitis C virus subtype 1b", "procedure,_shortened": "as §2"}, "[14]": {"system": "Hepatitis C virus", "experiment": "Ratio of Ki for boceprevir-resistant Hepatitis C virus genotype 1b NS3 protease A156S mutant to Ki for Hepatitis C virus genotype 1b NS3 protease", "design": "species or system Hepatitis C virus subtype 1b", "procedure,_shortened": "as §2"}, "[15]": {"system": "Hepatitis C virus", "experiment": "Ratio of Ki for boceprevir-resistant Hepatitis C virus genotype 1b NS3 protease R155K mutant to Ki for Hepatitis C virus genotype 1b NS3 protease", "design": "species or system Hepatitis C virus subtype 1b", "procedure,_shortened": "as §2"}, "[16]": {"system": "Hepatitis C virus", "experiment": "Ratio of Ki for boceprevir-resistant Hepatitis C virus genotype 1b NS3 protease T54S mutant to Ki for Hepatitis C virus genotype 1b NS3 protease", "design": "species or system Hepatitis C virus subtype 1b", "procedure,_shortened": "as §2"}, "[17]": {"system": "Hepatitis C virus", "experiment": "Ratio of Ki for boceprevir-resistant Hepatitis C virus genotype 1b NS3 protease F43C mutant to Ki for Hepatitis C virus genotype 1b NS3 protease", "design": "species or system Hepatitis C virus subtype 1b", "procedure,_shortened": "as §2"}, "[18]": {"system": "Hepatitis C virus", "experiment": "Ratio of Ki for boceprevir-resistant Hepatitis C virus genotype 1b NS3 protease T54A mutant to Ki for Hepatitis C virus genotype 1b NS3 protease", "design": "species or system Hepatitis C virus subtype 1b", "procedure,_shortened": "as §2"}, "[19]": {"system": "Hepatitis C virus", "experiment": "Ratio of Ki for boceprevir-resistant Hepatitis C virus genotype 1b NS3 protease V36A mutant to Ki for Hepatitis C virus genotype 1b NS3 protease", "design": "species or system Hepatitis C virus subtype 1b", "procedure,_shortened": "as §2"}, "[20]": {"experiment": "Cytotoxicity against human HuH7 cells by MTS assay", "type": "cell-based, Huh-7"}, "[21]": {"system": "Hepatitis C virus", "experiment": "Ratio of Ki for boceprevir-resistant Hepatitis C virus genotype 1b NS3 protease V36M mutant to Ki for Hepatitis C virus genotype 1b NS3 protease", "design": "species or system Hepatitis C virus subtype 1b", "procedure,_shortened": "as §2"}, "[22]": {"system": "Hepatitis C virus", "experiment": "Antiviral activity against Hepatitis C virus genotype 1b assessed as log reduction in RNA level at 5 times EC90 after 14 days by RT-PCR method", "type": "functional, organism-based", "conditions": "Hepacivirus hominis", "procedure,_shortened": "(§3)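 Replicon cells kept on compound for up to 14 days, refreshed every 2–3 days and split at confluence. Replicon RNA by TaqMan: dCT = NS5B CT − GAPDH CT; ddCT = treated dCT − vehicle-control dCT; log RNA reduction = log(1/2^ddCT), with day 0 set to 0. Curve fit to one-phase exponential decay.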"}, "[23]": {"system": "Hepatitis C virus", "experiment": "Antiviral activity against Hepatitis C virus genotype 1b assessed as log reduction in RNA level at 1.2 times EC90 after 14 days by RT-PCR method", "type": "functional, organism-based", "conditions": "Hepacivirus hominis", "procedure,_shortened": "as §3"}, "[24]": {"system": "Hepatitis C virus", "experiment": "Antiviral activity against Hepatitis C virus genotype 1b assessed as decrease in RNA level after 3 days by RT-PCR method", "type": "functional, Hepacivirus hominis", "conditions": "72 h", "procedure,_shortened": "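Genotype 1b replicon cells seeded on collagen I-coated plates; compound added 24 h post-seeding and incubated 3 days. Cells lysed; replicon RNA by real-time PCR (TaqMan) with GAPDH RNA as endogenous control. EC50 = concentration giving a CT increase of 1 over projected baseline CT; EC90 = increase of 3.2. Triplicate measurements.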"}, "[25]": {"experiment": "Inhibition of Hepatitis C virus genotype 3a NS3 protease", "design": "species or system Hepatitis C virus subtype 3a", "procedure,_shortened": "(§4)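 Recombinant single-chain NS3-NS4A protease (genotypes 1a, 1b, 2a, 3a). Continuous spectrophotometric assay: enzyme added to an equal volume of buffer containing the chromogenic substrate acetyl-DTEDVVP(norvaline)-O-4-phenylazophenol. Absorbance was followed for 60 min at several inhibitor levels. Progress curves were fit to a modified Morrison equation. Overall K*i was derived from vs/vo versus [I], corrected using substrate concentration and Km.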"}, "[26]": {"experiment": "Inhibition of Hepatitis C virus genotype 1a NS3 protease", "design": "species or system Hepatitis C virus subtype 1a", "procedure,_shortened": "as §4"}, "[27]": {"experiment": "Inhibition of Hepatitis C virus genotype 2a NS3 protease", "design": "species or system Hepatitis C virus subtype 2a", "procedure,_shortened": "as §4"}, "[28]": {"system": "Hepatitis C virus", "experiment": "Resistance index, ratio of EC90 for Hepatitis C virus genotype 1b expressing NS3 protease T54A/S mutant to EC90 for wild type Hepatitis C virus genotype 1b after 3 days by RT-PCR method", "type": "functional, Hepacivirus hominis", "procedure,_shortened": "as §1"}, "[29]": {"system": "Hepatitis C virus", "experiment": "Resistance index, ratio of EC90 for Hepatitis C virus genotype 1b expressing NS3 protease A156S mutant to EC90 for wild type Hepatitis C virus genotype 1b after 3 days by RT-PCR method", "type": "functional, Hepacivirus hominis", "procedure,_shortened": "as §1"}, "[30]": {"system": "Hepatitis C virus", "experiment": "Resistance index, ratio of EC90 for Hepatitis C virus genotype 1b expressing NS3 protease A156T/V mutant to EC90 for wild type Hepatitis C virus genotype 1b after 3 days by RT-PCR method", "type": "functional, Hepacivirus hominis", "procedure,_shortened": "as §1"}, "[31]": {"system": "Hepatitis C virus", "experiment": "Resistance index, ratio of EC90 for Hepatitis C virus genotype 1b expressing NS3 protease T54A and A156T mutant to EC90 for wild type Hepatitis C virus genotype 1b after 3 days by RT-PCR method", "type": "functional, Hepacivirus hominis", "procedure,_shortened": "as §1"}, "[32]": {"system": "Hepatitis C virus", "experiment": "Inhibition of Hepatitis C virus genotype 1b NS3 protease", "design": "species or system Hepatitis C virus subtype 1b", "procedure,_shortened": "as §4"}}, "note": "Active and inactive are the calls of the source. No cut-off for these calls is given here.", "data": [{"smiles": "CCCC[C@H](NC(=O)[C@@H]1[C@@H]2[C@H](CN1C(=O)[C@@H](NC(=O)NC1(CS(=O)(=O)C(C)(C)C)CCCCC1)C(C)(C)C)C2(C)C)C(=O)C(=O)NC1CC1", "note": "[NARLAPREVIR]", "values": [{"measurement": "Ratio EC50", "setting": "[1]", "value": 70}, {"measurement": "Ratio EC50", "setting": "[2]", "value": 15}, {"measurement": "Ratio Ki", "setting": "[3]", "value": 1}, {"measurement": "Ratio EC50", "setting": "[4]", "value": 11}, {"measurement": "Ratio EC50", "setting": "[5]", "value": 8}, {"measurement": "Ratio Ki", "setting": "[6]", "value": 6}, {"measurement": "Ratio Ki", "setting": "[7]", "value": 160}, {"measurement": "Ratio Ki", "setting": "[8]", "value": 58}, {"measurement": "Ratio EC50", "setting": "[9]", "value": 130}, {"measurement": "Ratio EC50", "setting": "[10]", "value": 10}, {"measurement": "Ratio EC50", "setting": "[11]", "value": 1}, {"measurement": "Ratio EC50", "setting": "[12]", "value": "> 1000"}, {"measurement": "Ratio Ki", "setting": "[13]", "value": 3000}, {"measurement": "Ratio Ki", "setting": "[14]", "value": 100}, {"measurement": "Ratio Ki", "setting": "[15]", "value": 8}, {"measurement": "Ratio Ki", "setting": "[16]", "value": 3}, {"measurement": "Ratio Ki", "setting": "[17]", "value": 8}, {"measurement": "Ratio Ki", "setting": "[18]", "value": 8}, {"measurement": "Ratio Ki", "setting": "[19]", "value": 5}, {"measurement": "CC50", "setting": "[20]", "value": "> 25000", "unit": "nM"}, {"measurement": "Ratio Ki", "setting": "[21]", "value": 3}, {"measurement": "Activity", "setting": "[22]", "value": "Active"}, {"measurement": "Activity", "setting": "[23]", "value": "Active"}, {"measurement": "EC90", "setting": "[24]", "value": 40, "unit": "nM"}, {"measurement": "Ki", "setting": "[25]", "value": 7, "unit": "nM"}, {"measurement": "Ki", "setting": "[26]", "value": 0.7, "unit": "nM"}, {"measurement": "Ki", "setting": "[27]", "value": 3, "unit": "nM"}, {"measurement": "Ratio", "setting": "[28]", "value": 10}, {"measurement": "Ratio", "setting": "[29]", "value": 30}, {"measurement": "Ratio", "setting": "[30]", "value": 500}, {"measurement": "Ratio", "setting": "[31]", "value": ">600"}, {"measurement": "Ki", "setting": "[32]", "value": 7, "unit": "nM"}]}]}
